Screening data (PubChem)
Pf gametocyte: kills late stage P. falciparum gametocytes | P. falciparum stage V gametocytes, ATP luminescence, 24 h | 150,000 compounds, 0.065% hits | inhibition, % at 10.9 µM;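 active means inhibition above the mean plus 3 SD of compounds within the control limits, set per campaign, cut at about 38% in these data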;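 further: 0% = DMSO wells and 100% = medium only without gametocytes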
Wee1 stabilizer: blocks degradation of human Wee1 kinase; reporter increase, % at 5 µM; HeLa Luc-Wee1K328M stability, luciferase luminescence; 100% = proteasome inhibitor MG132 effect; 220,000 compounds, 1.2% hits;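 active means activation above the mean of all tested compounds plus 3 SD, set per screening run, cut at about 8.8% in these data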;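 further: cells exposed to compound for 20 h before luminescence read; 0% = DMSO alone and 100% = MG132 at 30 µM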
Hsp70 act: switches on Hsp70 transcription. HeLa Hsp70 promoter luciferase reporter, luminescence; scaled: vehicle 0, proteasome-inhibitor control 100%. activation, % at 10 µM. 200,000 compounds, 0.04% hits;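 active means activation above the mean across all tested compounds plus 3 SD, cutoff set per campaign, cut at about 5.5% in these data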;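 further: 100% = MG132 at 30 µM as the positive control and 0% = DMSO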
MDM2 E3 inh: inhibitors of human Mdm2 E3 ubiquitin ligase | 210,000 compounds, 0.11% hits | cell-based MDM2 ubiquitination luciferase reporter, 2 h; 0 = plate control, 100 = twice control, blank-subtracted | signal enhancement, % at 5 µM;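 active means signal enhancement of 30% or more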;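 further: luminescence tracks abundance of the self-degrading MDM2-luciferase fusion protein; higher signal means inhibition of MDM2 E3 ligase activity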
Target sequence (Q00987 whole entry, looked up, the tested form may be a part): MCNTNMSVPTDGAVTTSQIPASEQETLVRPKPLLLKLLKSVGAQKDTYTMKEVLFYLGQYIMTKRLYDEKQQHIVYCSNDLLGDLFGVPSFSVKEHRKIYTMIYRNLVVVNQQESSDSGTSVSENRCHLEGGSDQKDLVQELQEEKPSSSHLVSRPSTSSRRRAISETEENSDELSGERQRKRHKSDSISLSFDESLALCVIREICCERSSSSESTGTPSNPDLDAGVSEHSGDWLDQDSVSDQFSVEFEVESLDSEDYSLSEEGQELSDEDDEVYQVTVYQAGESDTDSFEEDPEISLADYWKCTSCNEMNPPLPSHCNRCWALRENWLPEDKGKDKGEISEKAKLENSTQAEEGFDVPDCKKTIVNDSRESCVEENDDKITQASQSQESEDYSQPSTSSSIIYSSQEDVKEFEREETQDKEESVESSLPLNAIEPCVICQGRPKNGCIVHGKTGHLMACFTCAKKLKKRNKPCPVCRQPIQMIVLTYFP
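Assay system: stable mammalian line carrying autodegrading MDM2–luciferase fusion reporter; Input: 2000 cells in each well; Compound dosing: single-point 5 µM; Schedule: 2 h compound exposure at 37 °C; Signal: SteadyLite luciferase luminescence after 15 min room-temperature reagent incubation; Evaluation: % luminescence enhancement versus blank-corrected plate control mean; Benchmarks: plate controls and plate blanks.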
Calpain2 inh: blocks pig calpain II enzyme activity; purified calpain II, fluorogenic peptide substrate, 30 min; inhibition, % at 16 µM; 220,000 compounds, 0.37% hits; AID 1236;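 active means inhibition above about 50%, limit read from the data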
Wee1 degr conf: human Wee1 degradation inhibition, confirmation; shares compounds with Wee1 stabilizer; HeLa Luc-Wee1K328M degradation, luminescence; vehicle 0%, proteasome-blocked wells 100%; activation, % at 5 µM; 1,100 compounds, 4% hits; AID 1410; in the data active means activation above about 8.9%
An asterisk follows results filed as active; . = not tested or not shown. Most compounds without a hit are left out; they make up all but 1.5% or so of the library.

SMILES | Pf gametocyte | Wee1 stabilizer | Hsp70 act | MDM2 E3 inh | Calpain2 inh | Wee1 degr conf
CC(C)CC(=O)Nc1ccc(Oc2ccc3c(c2)C(=O)NC3=O)cc1 | 8.2 | . | . | . | . | .
COc1cc(NCCCC(C)N)c2ncccc2c1 (stereo not given) | . | 29.4* | -0.1 | -24.2 | 11.9 | -0.1
CCCn1c(=O)c(C(=O)NCc2ccncc2)c(O)c2ccccc21 | . | -3.1 | -0.5 | -6.1 | -14.3 | .
COc1ccc(-c2nc(-c3ccc4c(c3)OCO4)[nH]c2-c2ccc(OC)cc2)cc1 | -4.2 | 13.1* | -0.1 | -7.7 | -193.7 | -0.5
Cc1ccccc1OCCn1cc(C(=S)N2CCCC2)c2ccccc21 | . | 3.5 | -0.2 | . | . | .
COCCNC(=O)CN(CC1CCCO1)C(=O)CCC(=O)Nc1ccccn1 (stereo not given) | -17.2 | 11.0* | -0.1 | -16.7 | -22.1 | 0.2
O=C(/C(=C/O)N=Nc1ccccc1)c1cccs1 | 4.2 | 11.3* | 0.0 | -11.0 | -33.2 | 1.6
COc1ccc(OCCC(=O)N2CCOCC2)cc1 | -8.8 | 11.6* | 0.2 | -6.6 | -8.4 | 0.9
Cn1c(=O)c2c(nc(N/N=C/c3cccnc3)n2Cc2ccccc2)n(C)c1=O | -0.8 | -3.3 | . | -8.1 | -14.2 | .
O=C(CNCC1(N2CCOCC2)CCCCC1)Nc1ccc(Cl)cc1 | . | 19.3* | -0.2 | -15.8 | 5.1 | 0.1
Clc1cccc(/C=N/N2CCN(Cc3ccccc3)CC2)c1 | -13.6 | . | . | . | . | .
Cc1ccccc1-n1cnnc1SCC(=O)Nc1cccnc1Cl | -11.0 | 15.1* | -0.1 | -3.3 | 15.2 | -0.4
Cc1cccc(C)c1NC(=O)C(=O)NCCCN1CCOCC1 | -7.8 | 1.6 | -0.1 | -2.0 | -18.4 | .
Cc1ccc2nc(-c3ccc(NC(=O)COC(=O)c4cncc(Br)c4)cc3)sc2c1 | -6.6 | 15.3* | 0.2 | -37.1 | -133.5 | -3.1
CC1=C(C)CS(=O)N(S(=O)(=O)c2ccccc2)C1 (stereo not given) | 2.8 | 11.1* | -0.3 | -4.8 | 1.2 | -1.4
Cc1ccc(/C=N/NC(=O)c2ccncc2)o1 | 12.0 | 13.4* | 0.4 | -9.0 | 18.4 | 2.7
COc1ccc(CCC(=O)Nc2sccc2C#N)cc1 | 12.0 | 11.8* | 0.0 | -14.6 | -18.9 | 0.1
Cc1c(N2C(=O)c3ccccc3C2=O)c(=O)n(-c2ccccc2)n1C | . | -3.3 | 0.1 | -22.1 | 21.8 | .
COc1ccccc1N=C1NC(=O)/C(=C/c2ccc(N(C)C)cc2)S1 | 4.2 | . | . | . | . | .
C[C@H](NC(=O)CCC1CCC(=O)N1)c1ccccc1 (stereo not given in full) | 3.6 | . | . | . | . | .
C=CCn1c(SCc2cc(=O)n3cc(C)ccc3n2)nnc1-c1ccc(F)cc1 | 0.4 | 15.1* | -0.3 | 14.8 | 2.9 | 2.0
COc1ccc(CN2CC[C@@H](N3CCOCC3)[C@H](O)C2)cc1F | -3.2 | . | . | . | . | .
COc1ccc(-c2c(C)nn(-c3ccccc3)c2N)cc1 | . | 4.8 | 0.0 | -17.7 | -3.4 | .
O=C1CN(C(=O)CCCc2c[nH]c3ccccc23)c2ccccc2N1 | . | -1.7 | -0.2 | -20.2 | -71.3 | .
CCCCNS(=O)(=O)c1ccc(NC(=O)Cc2ccccc2[N+](=O)[O-])cc1 | -26.1 | 14.0* | 0.0 | -1.5 | 28.0 | 0.9
SMILES | Pf gametocyte | Wee1 stabilizer | Hsp70 act | MDM2 E3 inh | Calpain2 inh | Wee1 degr conf
O=C(c1cccc(C(F)(F)F)c1)C1CCCN(Cc2ccc(OCCO)cc2)C1 (stereo not given) | -12.0 | 12.9* | -0.3 | 8.3 | -15.7 | -2.0
Cc1cc(C)nc(SCc2nnc(SCC(=O)Nc3c(C)cccc3C)o2)n1 | . | 4.0 | 0.8 | -3.6 | -8.1 | .
CC1CCCCN1CC(=O)NC(=O)NCc1ccccc1 (stereo not given) | -7.1 | 17.6* | -0.3 | -5.1 | 0.5 | 5.4
O=C(O)CC(CN1C(=O)c2ccccc2C1=O)c1ccccc1 (stereo not given) | 9.2 | . | . | . | . | .
Cc1ccc(OCC(=O)N/N=C2/SCC(=O)N2Cc2ccco2)cc1 | 14.8 | 11.8* | -0.3 | 6.2 | 22.0 | 2.1
CCN(CC)CCOC(=O)C1(c2ccccc2)CCOCC1 | -14.3 | 13.9* | 0.0 | -26.1 | 6.6 | 0.4
C=CCNCCCOc1ccc(C(C)(C)c2ccccc2)cc1 | -19.0 | 12.9* | -0.1 | 5.5 | -8.2 | -1.2
COc1ccc(NC(=O)CN(c2ccccc2F)S(=O)(=O)c2ccc(C)cc2)c(OC)c1 | -19.7 | . | . | . | . | .
COC(=O)c1scc(C)c1N1C(=O)c2ccccc2C1=O | 3.9 | 0.7 | . | -5.8 | 2.8 | .
O=C1CCc2cc(S(=O)(=O)NC(Cc3ccccc3)C(=O)NC3CCCCC3)ccc2N1 (stereo not given) | . | 28.2* | -0.3 | -0.3 | 3.0 | -0.5
FC(F)(F)c1ccccc1-n1c(-c2ccco2)n[nH]c1=S | -18.5 | . | . | . | . | .
C=CCN([C@@H](CC(C)C)C(=O)OC)S(=O)(=O)N(CC=C)[C@@H](CC(C)C)C(=O)OC | 0.0 | . | . | . | . | .
CCC/C(C#CCCN1C(=O)c2ccccc2C1=O)=C1/c2ccccc2C(=O)N1c1ccccc1 | 17.4 | . | . | . | . | .
Cc1cccc(C)c1NC(=O)NCCCN1CCN(c2ccccc2)CC1 | -5.3 | 11.5* | -0.3 | -69.1 | 14.6 | -1.8
Clc1nccc(NCc2ccccc2)n1 | 12.7 | . | . | . | . | .
Cc1ccc(CCNC(=O)CNC(=S)N(Cc2ccccc2)Cc2cccnc2)cc1 | 15.7 | 15.4* | -0.3 | -11.5 | -15.4 | -0.4
C#CCOCCOCCOCCNc1nc(N2CCN(C(=O)Cn3cc(CC(C)O)nn3)CC2)nc(N2CCN(C(=O)[C@H]([C@@H](C)CC)n3cc(CCCCN)nn3)CC2)n1 (stereo not given in full) | 16.4 | . | . | . | . | .
CCN(CC)CCN(CC(=O)Nc1c(C)cc(C)cc1C)C(=O)c1ccccc1 | -17.2 | . | . | . | . | .
Cc1ccc(OCCSc2nc(N)cc(N)n2)cc1 | -21.3 | 11.4* | 0.1 | 4.7 | 9.1 | 0.2
O=C(COC(=O)C12CC3CC(CC(C3)C1)C2)Nc1ccc([N+](=O)[O-])cc1Br | 12.9 | -1.1 | -0.1 | 5.3 | 13.7 | .
CC(C)(C)c1ccc(C(=O)Nc2ccc(F)cc2)s1 | 1.8 | 12.1* | . | -18.9 | 7.8 | 7.1
CC(=O)Nc1ccc(NC(=O)C2CC(=O)N(c3ccccc3Cl)C2)cc1 (stereo not given) | -26.3 | -0.5 | 0.0 | -6.5 | 9.7 | .
COc1ccc(CNC(=O)COc2cc(=O)n(C)c3ccccc23)cc1 | -3.2 | 0.7 | -0.2 | 24.4 | -22.0 | .
COc1ccccc1CNCC(=O)Nc1ccc(C(F)(F)F)cc1 | -9.4 | 11.9* | . | . | 10.2 | 0.5
O=C(CN(Cc1ccccc1)C(=O)CCC(=O)Nc1ccccn1)NCc1ccco1 | -37.4 | 11.9* | -0.3 | -20.6 | 4.5 | -0.5
CCOC(=O)C(C)Sc1nc2c(c(=O)[nH]c(=O)n2C)n1C/C=C(/C)Cl (stereo not given) | 3.5 | 11.8* | 0.2 | 4.9 | 21.8 | -3.0
CCSc1nn2c(=O)c3ccccc3nc2s1 | . | 15.0* | 0.0 | -17.1 | 19.0 | 0.5
CN1/C(=C\C=C2/SC(=S)NC2=O)C(C)(C)c2ccccc21 | -34.4 | -0.9 | -0.1 | -19.7 | -45.2 | .
